This data set in a line: Toxicity liver stage against HepG2, at 10uM. It is filed as cell-based. Set-up: test concentration 10 uM, cell line HepG2-A16-CD81EGFP. The conditions noted are these: human, HepG2-A16-CD81EGFP cells; read-out: INHIBITION
In short, it runs like this: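 Uninfected HepG2-A16-CD81EGFP cells, 3 × 10^3 per well, 1536-well, plated on prespotted compound at 10 μM final, parasite-free screening media added to match infected plates; puromycin 10 μM positive, DMSO 0.5% negative; run in parallel with 48 h PbLuc assay at 37 °C, 5% CO2; viability by CellTiter-Glo luminescence, normalized to controls.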
As to `COCCN1CCN(C(=O)C[C@@H]2C[C@@H](C(C)C)[C@H](CO)C=C2C)CC1`, the cytotoxicity at 10 µM was found to be 4.82%.
Regarding `COCC(=O)NC[C@H]1C[C@@H]2CCN1C[C@@H]2CN(C)c1ccccc1`, the cytotoxicity at 10 µM is -2.17%.
Turning to `COc1ccccc1NC(=O)N1CCCC1c1ccco1` (stereo not drawn), the cytotoxicity at 10 µM was -4.78%.
As to `Cn1ccc2c(C(=O)N3CC[C@@]4(O)CCCC[C@H]4C3)cccc21`, the cytotoxicity at 10 µM was -42.9%.
Turning to `Cc1cc2c(N)nc(=O)n(CC(=O)Nc3ccccc3)c2s1`, the cytotoxicity at 10 µM was 1.54%.
For the compound `Cc1ccc(S(=O)(=O)Nc2c(C)nc(N3CCCC3)nc2C)cc1`, the cytotoxicity at 10 µM is -0.243%.
On to `CN1[C@@H](C(=O)NCC2CC2)C[C@@H]2CN(Cc3ccoc3)C[C@@H]21`, for which the cytotoxicity at 10 µM is 3.88%.
As to `O=C(CCc1nc2cccnc2[nH]1)Nc1cccnc1`, the cytotoxicity at 10 µM came out at 2.92%.
As to `Cc1cc(C(=O)N2C[C@@H]3COC[C@]3(COCc3cccnc3)C2)no1`, the cytotoxicity at 10 µM was -16.1%.
With `OC(CN1CCOCC1)c1ccc(Br)cc1` (stereo not drawn), the cytotoxicity at 10 µM was -6.58%.
The value for `CCS(=O)(=O)Nc1cnn(Cc2cccc(Cl)c2)c1` was -11.5%.
As to `CCCN1CCC(NC(=O)c2csc(C)c2-c2ccc(C)cc2)CC1`, the cytotoxicity at 10 µM is -4.14%.
On to `CCCc1noc(C2CCCCN2C(=O)CCc2cnn(C)c2)n1` (stereo not drawn), for which the cytotoxicity at 10 µM was -1.89%.
Regarding `CCOC(=O)C1CCCN(c2nccc(-n3nc(C)cc3C)n2)C1` (stereo not drawn), the cytotoxicity at 10 µM is -11%.
With `CCn1ncc(Cl)c1CN(C)C(=O)CCn1ncc(Br)c1C`, the cytotoxicity at 10 µM came out at 2.93%.
Consider `CCOCc1cccc(S(=O)(=O)N2CCSCC2)c1`, for which the cytotoxicity at 10 µM worked out at 1.26%.
Regarding `COc1ccc(CC(=O)N2CCN(Cc3ccco3)C[C@@H]2C)cc1`, the cytotoxicity at 10 µM was determined as 1.42%.
With `CC(C)N1CCN(C)CC(Cc2cc(N(C)C)ncn2)C1` (stereo not drawn), the cytotoxicity at 10 µM worked out at 9.25%.
Regarding `CC[C@H](Cn1ncc2ccccc2c1=O)NC(=O)c1cnc(C)cn1`, the cytotoxicity at 10 µM was determined as 5.98%.
For `CC(=O)N1CCCC1c1nc(N(C)C)ncc1-c1ccccc1` (stereo not drawn), the cytotoxicity at 10 µM was 6.12%.
As for `CCn1ccc2ccnc(CC3CN(C(=O)c4cnco4)C3)c21`, the cytotoxicity at 10 µM is -6.61%.
For `CN(C)c1nccc(C2CN(C(=O)CO)C2)n1`, the cytotoxicity at 10 µM was -10.6%.
Then `CC(=O)N1CCC(Cc2cnc(-c3c(C)n[nH]c3C)cn2)CC1`, with -21.7%; and `Cc1noc(C)c1-c1cncc(C2CCCN2Cc2ncccc2F)n1` (stereo not drawn), with 7.84%; and `O=C(COc1cccc(F)c1)N1CCCCC1c1ccn2ccnc2n1` (stereo not drawn), with -6.11%.
As to `CNC(=O)C1(c2cnccn2)CCCN1C(=O)c1cccc(F)c1` (stereo not drawn), the cytotoxicity at 10 µM was -29.6%.
Take `O=c1[nH]c2ncccc2n1C1CCCCC1`: the cytotoxicity at 10 µM came to 3.16%.
The value for `O=C(CCNc1ccc(Cl)cn1)NCc1ccncc1` was -2.31%; that for `CCn1c(C)cc(C(=O)Nc2ccccc2CN(C)C(C)=O)c1C` was -1.03%.
As to `CN(C)CCOc1ccccc1N1CCN(C(=O)c2ccoc2)CC1`, the cytotoxicity at 10 µM was found to be 24.8%.
Turning to `CCNC(=O)Nc1cccc(F)c1C(=O)NC1CCCC1`, the cytotoxicity at 10 µM came out at 5.69%.
Turning to `O=C(Cc1ccc(F)cc1)NCc1ccc(C(=O)O)o1`, the cytotoxicity at 10 µM was -8.06%.
For the compound `COCCN1CC(C(=O)N(C)Cc2ccc(Cl)s2)CC1=O` (stereo not drawn), the cytotoxicity at 10 µM is 8.69%.
In the case of `COC(=O)C(NC(=O)c1ccc(NC2CC2)nc1)c1ccccc1` (stereo not drawn), the cytotoxicity at 10 µM was -9.88%.
The value for `COC1CCN(C(=O)c2ccc3ncsc3c2)CC1` was -10.3%; that for `COc1ccc(CN(C(=O)C2CCOCC2)c2ccncc2)cc1` was 8.5%.
Turning to `Cn1cnnc1CNC(=O)CCCOc1ccccc1Cl`, the cytotoxicity at 10 µM is 3.28%.
In the case of `COc1ccc(OC)c(CN2CCN(Cc3cscn3)CC2)c1`, the cytotoxicity at 10 µM is -7.15%.
With `CNC(=O)c1cc(NC(=O)Nc2cnn(CC(C)C)c2)ccc1F`, the cytotoxicity at 10 µM is -3.79%.
For the compound `NC(=O)NC1CCN(Cc2ccc(Br)c(F)c2)CC1`, the cytotoxicity at 10 µM was -1.57%.
For `O=S(=O)(NCCc1cn2ccccc2n1)N1CCOCC1`, the cytotoxicity at 10 µM is -3.98%.
For `COc1ccc(CCNC(=O)c2ccc(=O)n(C)c2)c(Cl)c1`, the cytotoxicity at 10 µM is -10.3%.
The value for `CC(C)n1ccc(C(=O)OCC2CC(=O)N(Cc3ccccc3)C2)n1` (stereo not drawn) was 0.379%; that for `CN(C)c1cc2c(nn1)CCN(C(=O)c1cc3c(s1)CCC3)C2` was -6.97%; that for `CCS(=O)(=O)CC(=O)N1CCCC(c2noc(C(C)C)n2)C1` (stereo not drawn) was -4.78%.
For the compound `CCOc1ccc(Cl)cc1CCNC(=O)N1CCCC(CO)C1` (stereo not drawn), the cytotoxicity at 10 µM came to 5.46%.
On to `CC(CC(=O)N1CCC(c2nnc3n2CCC3)CC1)n1cccc1` (stereo not drawn), for which the cytotoxicity at 10 µM amounted to 8.11%.
The value for `Cc1cc(C(=O)NCC(c2ccccc2Cl)N2CCOCC2)on1` (stereo not drawn) was 2.62%; that for `Cc1nn(C)c(C)c1CC(=O)NCc1cccnc1N1CCOCC1` was -139%.
Then `CCOc1ccc(NC(C)C(=O)NCCc2cccs2)cc1CO` (stereo not drawn), with -6.79%; and `CN(CC1CC1)C(=O)CN1CCCC1c1cnn(C)c1` (stereo not drawn), with 2.01%; and `Cc1noc(CCNS(=O)(=O)N2CCCC2c2ccc(C)o2)n1` (stereo not drawn), with -10%.
The value for `O=C(CN1CCc2[nH]c3ccccc3c2C1)NCc1ccco1` was -3.04%; that for `COc1ccc(CNCCc2ccn(-c3ccccc3)n2)cc1O` was -0.13%; that for `Cn1ncnc1CNc1ccccc1C(=O)NC(C)(C)C` was 3.9%.
Take `Cc1cc(C2CCCN(CCC(=O)N3CCc4ccccc43)C2)n[nH]1` (stereo not drawn): the cytotoxicity at 10 µM was -7.9%.
Take `CC(=O)c1ccc(Cl)c(Cl)c1OCC(=O)NC(N)=O`: the cytotoxicity at 10 µM was 7.49%.
The value for `CC(Nc1cccc(Oc2ccc(C#N)cn2)c1)C(=O)NC1CC1` (stereo not drawn) was 12.8%.
In the case of `Cc1cc(CNC(=O)c2ccc(F)c(COCC3CC3)c2)no1`, the cytotoxicity at 10 µM is -0.429%.
Regarding `CNC(=O)CN1CCC(NC(=O)Cc2ccccc2OC(C)C)CC1`, the cytotoxicity at 10 µM is -2.14%.
With `O=C(NCCc1csc(N2CCCC2)n1)N(C1CCCC1)C1CC1`, the cytotoxicity at 10 µM is 10.8%.
As for `O=C(COc1cccc2c1CCC2=O)NCc1ccccc1F`, the cytotoxicity at 10 µM was -5.33%.
Turning to `COCC(=O)NCC[C@H]1CC(C)(C)Oc2ccc(OC)cc21`, the cytotoxicity at 10 µM is -5.36%.
Turning to `O=C(CSCC1CC1)N1CCC2(CCCN(C3CCOCC3)C2=O)C1` (stereo not drawn), the cytotoxicity at 10 µM was -127%.
As to `CCSc1ncc(CN(Cc2cnn(C)c2)CC(C)C)cn1`, the cytotoxicity at 10 µM was -7.53%.
With `CS(=O)(=O)NCc1cc2n(n1)CCCN(Cc1ccc(Cl)s1)C2`, the cytotoxicity at 10 µM stood at 2.81%.
Consider `COCCn1c(CN2CCCO2)cnc1S(=O)(=O)CC1CCCCC1`, for which the cytotoxicity at 10 µM is -8.62%.
With `CCc1csc(CCNC(=O)CC2CCN(C(C)C)CC2)n1`, the cytotoxicity at 10 µM was found to be 6.62%.
Consider `Cc1cc(C(=O)N2CC[C@@]3(O)CCN(C(=O)N4CCCC4)C[C@H]3C2)no1`, for which the cytotoxicity at 10 µM is -6.74%.
The value for `CCN(C)S(=O)(=O)NCC1CCCN(Cc2ccccc2F)C1` (stereo not drawn) was -1.22%; that for `CN1CCC(C)(CN(C)C(=O)c2ccc(CCC(C)(C)O)cc2)C1` (stereo not drawn) was -11.2%.
For `CN1CCC2(CC1)CCN(C(=O)c1onc3ccccc13)C2`, the cytotoxicity at 10 µM was -9.14%.
Regarding `COc1ccc(-c2ccc(C(=O)N3CCOCC3CC(=O)O)o2)cc1` (stereo not drawn), the cytotoxicity at 10 µM is 1.79%.
Regarding `CCc1cc(C(=O)N2CC[C@@H](c3ccc4ccccc4c3)[C@H](O)C2)[nH]n1`, the cytotoxicity at 10 µM was found to be 3.46%.
As for `CC(C)SCCNC(=O)c1cccc2ccnn12`, the cytotoxicity at 10 µM was -51.6%.
Regarding `CN1CC2(CCCN(Cc3ccccc3OCC(=O)O)C2)OC1=O` (stereo not drawn), the cytotoxicity at 10 µM is -6.64%.
With `COc1cccc(OCC2CCCN(Cc3ccncc3)C2)c1` (stereo not drawn), the cytotoxicity at 10 µM is -7.66%.
For the compound `CSCc1noc(CN2CC(Cc3ccccc3)CC2=O)n1` (stereo not drawn), the cytotoxicity at 10 µM was -0.404%.
Turning to `COc1cccc(C(=O)N2CCC3(CCC(=O)N(C(C)C)C3)CC2)c1C`, the cytotoxicity at 10 µM is -3.21%.
Regarding `CSCCCN1CCN(c2ccc(Cl)cn2)CC1`, the cytotoxicity at 10 µM is -5.52%.
As to `CC[C@H](C)[C@@H](CO)NC(C)Cc1ccccc1F` (stereo partly drawn), the cytotoxicity at 10 µM is -7.36%.
As to `Cc1cccc(CN2CCc3c(nc(N4CCC(C)CC4)[nH]c3=O)C2)n1`, the cytotoxicity at 10 µM is -1.75%.
As for `Cc1nnc(NCc2ccccc2F)c(C#N)c1C`, the cytotoxicity at 10 µM was -9.71%.
Consider `O=C(Nc1ccccc1OCC1CCCCO1)c1ccc(O)nc1` (stereo not drawn), for which the cytotoxicity at 10 µM turned out to be 5.41%.
For `CCCOCC(=O)N1CCCN(Cc2csc(CC)n2)CC1`, the cytotoxicity at 10 µM worked out at 3.78%.
As for `Cc1nc(CN(C)C2CCN(CC(=O)NC3CCOCC3)C2)no1` (stereo not drawn), the cytotoxicity at 10 µM was -7.15%.
The value for `CC(C(=O)NCc1ccnc(N2CCCC2)c1)n1cncn1` (stereo not drawn) was -3.43%; that for `O=C(c1cccc2[nH]ncc12)N1CCCC1c1noc(C2CC2)n1` (stereo not drawn) was -2.91%.
Turning to `CCCc1ccc(OCCNCc2ccco2)c(OC)c1`, the cytotoxicity at 10 µM is -2.04%.
For `CN1CCN(Cc2ccncc2)C(=O)C12CCN(Cc1ccsc1)CC2`, the cytotoxicity at 10 µM stood at 3.03%.
As for `CCOCC1CN(C(=O)c2ccncn2)Cc2cnn(C)c21` (stereo not drawn), the cytotoxicity at 10 µM was -143%.
Turning to `CC(C)CN1CC[C@@H]2[C@@H]1CCN2S(=O)(=O)c1cccs1`, the cytotoxicity at 10 µM was found to be 2.61%.
As to `O=C(c1ccco1)N1C[C@H]2CCCN(Cc3nccs3)[C@H]2C1`, the cytotoxicity at 10 µM was 2.32%.
Take `CC(C)c1nn(C)c(Cl)c1CNCc1ccc2c(c1)OCCO2`: the cytotoxicity at 10 µM is -1.64%.
For `O=C(CC1CC1)NC[C@]12COC[C@H]1CN(c1ncc(F)cn1)C2`, the cytotoxicity at 10 µM was -141%.
Consider `Fc1cnc(N2CCCC3(CN(Cc4ccncc4)CCO3)C2)nc1` (stereo not drawn), for which the cytotoxicity at 10 µM stood at 3.34%.
In the case of `Cc1n[nH]cc1CNCC(O)c1ccc(F)c(F)c1` (stereo not drawn), the cytotoxicity at 10 µM turned out to be 6.8%.
Regarding `O=C(NCCc1ccccc1)C1CCC(Cn2cnnn2)CC1` (stereo not drawn), the cytotoxicity at 10 µM amounted to 2.01%.

These data come from ChEMBL document CHEMBL4513216, “Probing the Open Global Health Chemical Diversity Library for Multistage-Active Starting Points for Next-Generation Antimalarials” (ACS Infect Dis, 2020).
